Reference: ChEMBL document CHEMBL1833955, “Optimization of (arylpiperazinylbutyl)oxindoles exhibiting selective 5-HT₇ receptor antagonist activity” (J Med Chem, 2011)

Tests used:
[1] = target: Adrenergic receptor alpha-1 (Rattus norvegicus) (UniProt P15823+P23944+P43140); assay: Displacement of [3H]prazosin from alpha1-adrenergic receptor in rat frontal cortex membrane at 10^-7 M after 45 mins by scintillation spectrometry; format: cell membranes
Procedure, shortened: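 Rat frontal cortex membranes (tissue frozen on dry ice, homogenized in 50 mM Tris-HCl pH 7.7, washed by repeated 40 000 g spins at 4 °C) incubated with 0.6 nM [3H]prazosin, 45 min at 25 °C, triplicates; nonspecific binding with 10 μM prazosin. Filtration over GF/B filters presoaked in 0.05% polyethylenimine, scintillation counting; single test concentration 10^-7 M.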

[2] = target: T1, 5-hydroxytryptamine receptor 1A (Rattus norvegicus, UniProt P19327); assay: Displacement of [3H]8-OH-DPAT from 5-HT1A receptor in rat frontal cortex membrane after 45 mins by scintillation counting; format: cell membranes
T1 sequence (P19327 whole entry): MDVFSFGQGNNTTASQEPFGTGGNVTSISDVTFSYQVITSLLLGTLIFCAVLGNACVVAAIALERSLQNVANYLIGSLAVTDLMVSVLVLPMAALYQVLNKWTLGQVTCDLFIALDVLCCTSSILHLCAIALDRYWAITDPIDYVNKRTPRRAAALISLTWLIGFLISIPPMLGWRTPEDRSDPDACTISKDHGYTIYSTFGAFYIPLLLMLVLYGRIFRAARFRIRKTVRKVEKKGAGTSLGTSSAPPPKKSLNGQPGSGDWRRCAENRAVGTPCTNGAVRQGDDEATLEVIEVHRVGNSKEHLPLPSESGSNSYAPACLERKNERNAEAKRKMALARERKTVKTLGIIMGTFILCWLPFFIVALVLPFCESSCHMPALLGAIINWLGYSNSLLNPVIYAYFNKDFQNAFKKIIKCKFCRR
Procedure, shortened: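 Membranes from adult rat frontal cortex, prepared in 50 mM Tris-HCl pH 7.7 with washes and a 37 °C preincubation. Incubation buffer: 6.66 mM CaCl2, 16.66 μM pargyline, 0.166% ascorbic acid. Ligand 1.5 nM [3H]8-OH-DPAT; 10 μM 5-HT defines nonspecific binding. 45 min at 25 °C, GF/B filtration, scintillation counting. Triplicates; Ki from two nine-point curves, single-site fit.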

[3] = target: 5-hydroxytryptamine receptor 7 (Homo sapiens, UniProt P34969); assay: Displacement of [3H]CT from human 5-HT7 receptor expressed in CHO cells by scintillation spectrometry; format: cell-based
Procedure, shortened: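 Cloned human 5-HT7 receptor from CHO cells, run under the supplier's recommended conditions with [3H]CT. Nonspecific binding with 25 μM clozapine. Ended by GF/C filtration, then scintillation counting. Ki taken from two nine-concentration displacement curves run in triplicate, single-site fit.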

[4] = Plasma concentration in NMRI mouse at 3 mg/kg, ip after 30 mins by HPLC-MS/MS analysis; format: ADME, organism-based; parameters: dose 3 mg/kg, route intraperitoneal
Procedure, shortened: (§1)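 Male NMRI mice, 25–30 g, given four compounds together ip as a cassette suspension in 0.4% methyl cellulose (n = 3/dose). After 30 min, vena cava blood and brain collected. Brain homogenised in 4 volumes of water; samples extracted with acetonitrile–water 3:1 and analysed by gradient HPLC-MS/MS against spiked calibrators. Brain/plasma given as percentage.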

Rattus norvegicus = assay: Anxiolytic activity in ip dosed Wistar rat assessed as number of punished licks administered 30 mins prior to test by conflict drinking Vogel test; format: functional; details: read-out: MED
Procedure, shortened: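 Male Wistar rats, 160–180 g, water-deprived 48 h and fasted 24 h. Drug or vehicle given ip 30 min before testing, carried out in a quiet room at 23 °C between 07:30 and 13:00. Modified Vogel procedure. Mean ± SEM tolerated shocks per group, one-way ANOVA with Duncan's test; MED reported.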

[5] = Drug level in NMRI mouse brain at 1 mg/kg, ip after 30 mins by HPLC/MS/MS analysis; format: ADME, organism-based; parameters: dose 1 mg/kg, route intraperitoneal; details: read-out: Drug uptake; procedure, shortened: as §1
Mus musculus [6] = assay: Anxiolytic activity in ip dosed NMRI mouse assessed as behavioral activity administered 30 mins prior to test measured up to 5 mins by light-dark test; format: functional; details: read-out: MED
Procedure, shortened: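 Male NMRI mice, 25–33 g, housed in the dark, dosed ip 30 min before test. Each mouse placed in the centre of the lit side of an automated two-compartment chamber under a 2-lx light. Activity recorded for 5 min: time in each area, transitions, horizontal and vertical activity. Means ± SEM, one-way ANOVA with Duncan's test; MED reported.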

[7] = Drug level in NMRI mouse brain at 10 mg/kg, ip after 30 mins by HPLC/MS/MS analysis; format: ADME, organism-based; parameters: dose 10 mg/kg, route intraperitoneal; details: read-out: Drug uptake; procedure, shortened: as §1
[8] = Plasma concentration in NMRI mouse at 10 mg/kg, ip after 30 mins by HPLC-MS/MS analysis; format: ADME, organism-based; parameters: dose 10 mg/kg, route intraperitoneal; procedure, shortened: as §1
[9] = Selectivity ratio of Ki for 5-HT1A receptor in rat frontal cortex membrane to Ki for human 5-HT7 receptor; format: cell membranes
[10] = Plasma concentration in NMRI mouse at 1 mg/kg, ip after 30 mins by HPLC-MS/MS analysis; format: ADME, organism-based; parameters: dose 1 mg/kg, route intraperitoneal; procedure, shortened: as §1
[11] = Selectivity ratio of Ki for alpha1-adrenergic receptor in rat frontal cortex membrane to Ki for human 5-HT7 receptor; format: cell membranes
[12] = Drug level in NMRI mouse brain at 3 mg/kg, ip after 30 mins by HPLC/MS/MS analysis; format: ADME, organism-based; parameters: dose 3 mg/kg, route intraperitoneal; details: read-out: Drug uptake; procedure, shortened: as §1
[13] = Metabolic stability in rat liver microsomes after 60 mins by HPLC-MS/MS analysis; format: ADME, Microsome; details: read-out: Stability
Procedure, shortened: (§2)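 Test compound at 100 nM final incubated with rat or human liver microsomes (0.33 mg/mL) at 37 °C for 0, 5, 15, 30 and 60 min. Buffer Tris-HCl pH 7.4 with Mg2+ and BSA. Reaction started with NADPH and stopped with ice-cold MeOH. Parent compound measured by HPLC-MS/MS, positive-ion MRM.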

[14] = target: T2, Adrenergic receptor alpha-1 (Rattus norvegicus, UniProt P15823+P23944+P43140); assay: Displacement of [3H]prazosin from alpha1-adrenergic receptor in rat frontal cortex membrane after 45 mins by scintillation spectrometry; format: cell membranes
T2 sequence (P15823 whole entry): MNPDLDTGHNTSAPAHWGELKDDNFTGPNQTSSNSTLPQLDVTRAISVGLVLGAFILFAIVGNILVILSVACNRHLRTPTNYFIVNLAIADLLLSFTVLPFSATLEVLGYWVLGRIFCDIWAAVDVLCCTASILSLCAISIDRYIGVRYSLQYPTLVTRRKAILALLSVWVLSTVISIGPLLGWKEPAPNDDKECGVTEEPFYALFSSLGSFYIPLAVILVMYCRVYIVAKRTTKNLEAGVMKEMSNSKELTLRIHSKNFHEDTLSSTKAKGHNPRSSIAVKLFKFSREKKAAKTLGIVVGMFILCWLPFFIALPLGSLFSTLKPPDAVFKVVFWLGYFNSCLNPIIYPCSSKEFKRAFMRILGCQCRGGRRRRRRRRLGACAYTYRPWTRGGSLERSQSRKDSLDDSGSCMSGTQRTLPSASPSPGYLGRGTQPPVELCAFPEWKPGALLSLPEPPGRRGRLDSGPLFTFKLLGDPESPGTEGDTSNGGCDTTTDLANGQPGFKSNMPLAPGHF
T2 sequence (P23944 whole entry): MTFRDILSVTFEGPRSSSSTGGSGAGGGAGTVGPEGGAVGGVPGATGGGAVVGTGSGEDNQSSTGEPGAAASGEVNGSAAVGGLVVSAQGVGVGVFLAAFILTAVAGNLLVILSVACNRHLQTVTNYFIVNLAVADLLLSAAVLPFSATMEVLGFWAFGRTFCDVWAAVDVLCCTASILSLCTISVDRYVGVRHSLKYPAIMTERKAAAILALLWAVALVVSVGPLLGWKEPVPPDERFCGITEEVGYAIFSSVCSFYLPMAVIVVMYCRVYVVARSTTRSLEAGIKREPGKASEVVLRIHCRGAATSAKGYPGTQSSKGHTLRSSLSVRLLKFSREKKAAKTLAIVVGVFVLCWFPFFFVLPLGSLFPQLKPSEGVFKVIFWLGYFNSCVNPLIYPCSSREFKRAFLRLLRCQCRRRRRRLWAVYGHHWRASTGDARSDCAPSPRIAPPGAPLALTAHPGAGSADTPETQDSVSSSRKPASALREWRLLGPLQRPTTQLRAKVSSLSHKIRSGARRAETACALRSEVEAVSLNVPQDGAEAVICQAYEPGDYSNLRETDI
T2 sequence (P43140 whole entry): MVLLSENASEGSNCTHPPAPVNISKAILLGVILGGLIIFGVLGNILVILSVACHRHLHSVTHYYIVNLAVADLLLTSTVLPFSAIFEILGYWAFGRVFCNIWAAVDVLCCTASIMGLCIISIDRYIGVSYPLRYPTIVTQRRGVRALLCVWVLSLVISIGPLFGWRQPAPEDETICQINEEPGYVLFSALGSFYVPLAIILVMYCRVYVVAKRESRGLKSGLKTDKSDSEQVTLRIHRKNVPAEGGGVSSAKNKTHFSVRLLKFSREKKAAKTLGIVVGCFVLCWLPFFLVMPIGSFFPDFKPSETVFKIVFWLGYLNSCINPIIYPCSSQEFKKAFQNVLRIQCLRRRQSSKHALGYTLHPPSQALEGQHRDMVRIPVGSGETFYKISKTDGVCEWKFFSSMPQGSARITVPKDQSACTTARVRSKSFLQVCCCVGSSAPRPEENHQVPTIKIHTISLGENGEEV
Procedure, shortened: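 Rat frontal cortex tissue frozen on dry ice, homogenised in 50 mM Tris-HCl pH 7.7 and washed by centrifugation. [3H]prazosin at 0.6 nM; 10 μM prazosin defines nonspecific binding. 45 min at 25 °C, GF/B filtration, scintillation counting. Triplicates; Ki from two nine-concentration curves fitted to a single-site model.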

[15] = Metabolic stability in human liver microsomes after 60 mins by HPLC-MS/MS analysis; format: ADME, Microsome; details: read-out: Stability; procedure, shortened: as §2
Mus musculus [16] = assay: Antidepressant activity in ip dosed NMRI mouse assessed as decrease in immobility time administered 30 mins prior to test measured last 4 mins of 6 mins testing period by forced swimming test; format: functional; details: read-out: MED
Procedure, shortened: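 Mice given drug or vehicle ip 30 min before test. Each mouse placed in a 17.7 cm high, 12 cm diameter glass cylinder holding 25 °C water to 12.5 cm depth, four mice at a time. Immobility (floating, only movements keeping head above water) timed over the last 4 min of a 6 min session.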

[17] = target: T3, 5-hydroxytryptamine receptor 1A (Rattus norvegicus) (UniProt P19327); assay: Displacement of [3H]8-OH-DPAT from 5-HT1A receptor in rat frontal cortex membrane at 10^-7 M after 45 mins by scintillation counting; format: cell membranes
T3 sequence (whole entry): T1 sequence (P19327 whole entry)

Chain of 5-hydroxytryptamine receptor 7 (P34969 whole entry): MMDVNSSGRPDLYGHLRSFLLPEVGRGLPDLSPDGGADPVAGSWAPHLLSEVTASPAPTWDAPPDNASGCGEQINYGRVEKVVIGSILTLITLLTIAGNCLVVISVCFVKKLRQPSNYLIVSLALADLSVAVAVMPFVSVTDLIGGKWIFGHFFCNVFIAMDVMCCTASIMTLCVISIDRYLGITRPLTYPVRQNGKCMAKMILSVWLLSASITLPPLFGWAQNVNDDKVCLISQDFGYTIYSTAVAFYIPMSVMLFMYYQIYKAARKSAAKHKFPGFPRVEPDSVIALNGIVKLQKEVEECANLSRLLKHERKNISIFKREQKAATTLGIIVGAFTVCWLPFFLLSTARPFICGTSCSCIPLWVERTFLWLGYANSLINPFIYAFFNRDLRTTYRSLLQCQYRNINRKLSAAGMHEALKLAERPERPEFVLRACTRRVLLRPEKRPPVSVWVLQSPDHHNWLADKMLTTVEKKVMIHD

SMILES	inhibition [1] [%]	Ki [2] [nM]	Ki [3] [nM]	concentration at 0.5 h [4] [nM]	minimal effective dose (Rattus norvegicus) [mg/kg]	concentration at 0.5 h [5] [nM]	minimal effective dose (Mus musculus [6]) [mg/kg]	concentration at 0.5 h [7] [nM]	concentration at 0.5 h [8] [nM]	Ratio Ki [9]	concentration at 0.5 h [10] [nM]	Ratio Ki [11]	concentration at 0.5 h [12] [nM]	remaining at 1 h [13] [%]	Ki [14] [nM]	remaining at 1 h [15] [%]	minimal effective dose (Mus musculus [16]) [mg/kg]	inhibition [17] [%]
O=C1Nc2ccc(F)cc2C1CCCCN1CC=C(c2cccc(C(F)(F)F)c2)CC1 (stereo unspecified)	11	55	40															
CCC1(CCCCN2CCN(c3cccc(Cl)c3)CC2)C(=O)Nc2ccccc21 (stereo unspecified)		46	0.4	168	> 10	65	> 20	824	272	115	22	78	613	4	31	31		
CCC1(CCCCN2CCN(c3ccc(Cl)cc3)CC2)C(=O)Nc2c1cc(Cl)c(F)c2Cl (stereo unspecified)			96		> 20		> 10					4		72	380	76	> 30	10
CCC1(CCCCN2CCN(c3ccc(Cl)cc3)CC2)C(=O)Nc2c(Cl)cc(Cl)cc21 (stereo unspecified)			9.5		5		1			> 100		12		76	110	53	> 30	5
CCC1(CCCCN2CCN(c3ccc(Cl)c(Cl)c3)CC2)C(=O)Nc2ccccc21 (stereo unspecified)			0.6	174		43		1150	861	> 100	31	208	223	13	125	29	> 10	11
